Activity calls are given as the source filed them. The rule behind the calls is not given here.
Experiments:
A549 = assay: Cytotoxicity against human A549 cells after 48 hrs by MTT assay; format: functional, cell-based; conditions: A549, 48 h
How it was run: (§1)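 MTT assay. Cells seeded at 1×10^4 per well in DMEM or MEM with 10% FBS and grown 24 h at 37 °C under CO2. Compounds added for 48 h, then MTT (5 mg/mL stock) for 4 h. Formazan dissolved in DMSO and read at 570 nm. IC50 is the average of three independent experiments.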

MDA-MB-231 = assay: Cytotoxicity against human MDA-MB-231 cells after 48 hrs by MTT assay; format: functional, cell-based; conditions: MDA-MB-231, 48 h; how it was run: as §1
HT-29 = assay: Cytotoxicity against human HT-29 cells after 48 hrs by MTT assay; format: functional, cell-based; conditions: HT-29, 48 h; how it was run: as §1
HeLa = assay: Cytotoxicity against human HeLa cells after 48 hrs by MTT assay; format: functional, cell-based; how it was run: as §1
DU-145 = assay: Induction of DNA damage in human DU145 cells after 24 hrs using propidium iodide stain by electrophoresis based fluorescence microscopic method; format: functional, cell-based
How it was run: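 DU-145 cells seeded in 60 mm dishes, treated at 10 μM for 24 h alongside an untreated control. Slides were washed three times in 0.4 M Tris-HCl pH 7.5, electrophoresed 20 min at 40 V in 0.5% TBE pH 8, PI-stained 30 min, and imaged at 20x.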

Homo sapiens = species: Homo sapiens; assay: Poisoning activity at topoisomerase-2 (unknown origin) assessed as reduction in ATP-dependent decatenation of kinetoplast DNA by measuring linear DNA formation at 10 uM after 30 mins by ethidium bromide staining based UV trans-illumination assay
How it was run: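 Topo II (5 units, set to decatenate about 100% of kDNA) with 200–300 ng kDNA in 20 μl containing 120 mM KCl, 50 mM Tris-HCl pH 8, 10 mM MgCl2, 0.5 mM DTT, 0.5 mM ATP and BSA. Incubated 30 min at 37 °C, then stopped with SDS plus proteinase K for 10 min at 37 °C. Products run on 1% agarose at 100 V for about 40 min, EtBr-stained and viewed under UV. Etoposide 10 μM served as positive control.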

**Q.** What does the source list for `COc1cc([C@@H]2c3cc4c(cc3[C@@H](O[C@@H]3O[C@@H]5CO[C@@H](C)O[C@H]5[C@H](O)[C@H]3O)[C@H]3COC(=O)[C@H]23)OCO4)cc(OC)c1O` [ETOPOSIDE]?
**A.** IC50 (A549): 2270 nM; IC50 (MDA-MB-231): 1910 nM; IC50 (HT-29): 1640 nM; IC50 (HeLa): 1930 nM; Activity (DU-145): Active; Activity (Homo sapiens): Active

— ChEMBL document CHEMBL4251624, “Synthesis of podophyllotoxin linked β-carboline congeners as potential anticancer agents and DNA topoisomerase II inhibitors” (Eur J Med Chem, 2018)
